Results as given in ChEMBL document CHEMBL1177765, “Synthesis and biological evaluation of new cytotoxic azanaphthoquinone pyrrolo-annelated derivatives” (Bioorg Med Chem Lett, 2010).
In brackets after ≈: the same amount, converted by molar mass. Activity calls are given as the source filed them. No cut-off for these calls is given here.

Tests used:
[1] = tested on: NCI-H460; test: Cytotoxicity against human NCI-H460 cells at 3.16 ug/mL after 48 hrs by XTT assay; format: functional; details: NCI-H460, 48 h
[2] = Cytotoxicity against human RKOp27 cells at 3.16 ug/mL after 48 hrs by XTT assay; format: functional; details: RKOp27, 48 h
[3] = Cytotoxicity against human KB/HeLa cells at 3.16 ug/mL after 48 hrs by XTT assay; format: functional
[4] = Cytotoxicity against human RKOp27IND cells at 3.16 ug/mL after 48 hrs by XTT assay; format: functional
[5] = tested on: SK-OV-3; test: Cytotoxicity against human SKOV3 cells at 3.16 ug/mL after 48 hrs by XTT assay; format: functional; details: SK-OV-3, 48 h
[6] = tested on: SF-268; test: Cytotoxicity against human SF268 cells at 3.16 ug/mL after 48 hrs by XTT assay; format: functional; details: SF-268, 48 h
[7] = Cytotoxicity against human KB/HeLa cells after 48 hrs by XTT assay; format: functional, cell-based
In short: (§1)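 XTT assay of cell proliferation after 48 h exposure. EC50 is the concentration giving 50% inhibition, fitted by nonlinear regression to data from at least two independent assays.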

[8] = tested on: Nucleic Acid; test: Binding affinity to DNA at 125 uM; format: nucleic-acid assay
In short: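 UV-absorbance DNA intercalation assay. Stocks up to 5 mM were made in 5% (v:v) DMSO or methanol, then diluted stepwise in pH 7 buffer (5 mM NaH2PO4, 5 mM Na2HPO4, 70 mM NaCl) to give absorbance maximum about 1–2. Spectra were read from 350 to 600 nm with or without 2 mg/ml calf thymus DNA. Acridine orange was the reference.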

[9] = Cell cycle arrest in human RKOp27IND cells assessed as accumulation at G2/M phase; format: functional, cell-based
[10] = Cell cycle arrest in human RKOp27 cells assessed as accumulation at G2/M phase; format: functional, cell-based
[11] = Cytotoxicity against human RKOp27 cells after 48 hrs by XTT assay; format: functional, cell-based; details: RKOp27, 48 h; in short: as §1
[12] = tested on: SF-268; test: Cytotoxicity against human SF268 cells after 48 hrs by XTT assay; format: functional, cell-based; details: SF-268, 48 h; in short: as §1
[13] = tested on: SK-OV-3; test: Cytotoxicity against human SKOV3 cells after 48 hrs by XTT assay; format: functional, cell-based; details: SK-OV-3, 48 h; in short: as §1
[14] = Cytotoxicity against human RKOp27IND cells after 48 hrs by XTT assay; format: functional, cell-based
[15] = tested on: NCI-H460; test: Cytotoxicity against human NCI-H460 cells after 48 hrs by XTT assay; format: functional, cell-based; details: NCI-H460, 48 h; in short: as §1

**Q.** Which inhibition at 3.16 µg/mL [1] does the source give for `CN(C)CCn1ccc2c1C(=O)c1cccnc1C2=O` here?
**A.** The inhibition at 3.16 µg/mL was under 50%.

**Q.** And the inhibition at 3.16 µg/mL [2]?
**A.** The inhibition at 3.16 µg/mL was under 50%.

**Q.** And the inhibition at 3.16 µg/mL [3]?
**A.** The inhibition at 3.16 µg/mL was under 50%.

**Q.** What about the inhibition at 3.16 µg/mL [4] of the same molecule?
**A.** Its inhibition at 3.16 µg/mL is under 50%.

**Q.** And the inhibition at 3.16 µg/mL [5]?
**A.** Its inhibition at 3.16 µg/mL is under 50%.

**Q.** And the inhibition at 3.16 µg/mL [6]?
**A.** Its inhibition at 3.16 µg/mL is under 50%.

**Q.** Which results are given for `CN(C)CCn1ccc2c1C(=O)c1cncnc1C2=O`?
**A.** EC50 [7]: 0.173 µg/mL (≈ 0.64 µM); Activity [8]: inactive; Activity [9]: inactive; Activity [10]: inactive; EC50 [11]: 0.173 µg/mL (≈ 0.64 µM); EC50 [12]: 0.107 µg/mL (≈ 0.396 µM); EC50 [13]: 0.239 µg/mL (≈ 0.884 µM); EC50 [14]: 0.377 µg/mL (≈ 1.39 µM); EC50 [15]: 0.082 µg/mL (≈ 0.303 µM)

**Q.** Which EC50 [7] does the source give for `CN(C)CCn1ccc2c1C(=O)c1ccncc1C2=O` here?
**A.** Its EC50 is 3 µg/mL (≈ 11.1 µM).

**Q.** What about the EC50 [11] of the same molecule?
**A.** Its EC50 is 3 µg/mL (≈ 11.1 µM).

**Q.** What about the EC50 [12] of the same molecule?
**A.** Its EC50 is 3 µg/mL (≈ 11.1 µM).

**Q.** And the EC50 [13]?
**A.** The EC50 was 3 µg/mL (≈ 11.1 µM).

**Q.** And the EC50 [14]?
**A.** The EC50 was 3 µg/mL (≈ 11.1 µM).

**Q.** What about the EC50 [15] of the same molecule?
**A.** The EC50 was 3 µg/mL (≈ 11.1 µM).

**Q.** For `CN(C)CCn1ccc2c1C(=O)c1ncccc1C2=O`, which inhibition at 3.16 µg/mL [1] is on record?
**A.** The inhibition at 3.16 µg/mL was under 50%.

**Q.** What about the inhibition at 3.16 µg/mL [2] of the same molecule?
**A.** The inhibition at 3.16 µg/mL was under 50%.

**Q.** And the inhibition at 3.16 µg/mL [3]?
**A.** Its inhibition at 3.16 µg/mL is under 50%.

**Q.** What about the inhibition at 3.16 µg/mL [4] of the same molecule?
**A.** Its inhibition at 3.16 µg/mL is under 50%.

**Q.** What about the inhibition at 3.16 µg/mL [5] of the same molecule?
**A.** The inhibition at 3.16 µg/mL was under 50%.

**Q.** And the inhibition at 3.16 µg/mL [6]?
**A.** The inhibition at 3.16 µg/mL was under 50%.

**Q.** With `CN(C)CCCn1ccc2c1C(=O)c1cncnc1C2=O` as the molecule, how does the EC50 [7] read?
**A.** Its EC50 is 0.28 µg/mL (≈ 0.985 µM).

**Q.** And the EC50 [11]?
**A.** Its EC50 is 0.246 µg/mL (≈ 0.865 µM).

**Q.** What about the EC50 [12] of the same molecule?
**A.** Its EC50 is 0.198 µg/mL (≈ 0.696 µM).

**Q.** And the EC50 [13]?
**A.** Its EC50 is 0.452 µg/mL (≈ 1.59 µM).

**Q.** What about the EC50 [14] of the same molecule?
**A.** The EC50 was 0.44 µg/mL (≈ 1.55 µM).

**Q.** And the EC50 [15]?
**A.** The EC50 was 0.177 µg/mL (≈ 0.623 µM).

**Q.** Which results are given for `CN(C)CCCn1ccc2c1C(=O)c1nccnc1C2=O`?
**A.** inhibition at 3.16 µg/mL [1]: < 50%; inhibition at 3.16 µg/mL [2]: < 50%; inhibition at 3.16 µg/mL [3]: < 50%; inhibition at 3.16 µg/mL [4]: < 50%; inhibition at 3.16 µg/mL [5]: < 50%; inhibition at 3.16 µg/mL [6]: < 50%

**Q.** For `CN(C)CCCn1ccc2c1C(=O)c1ccncc1C2=O`, which EC50 [7] is on record?
**A.** Its EC50 is 3 µg/mL (≈ 10.6 µM).

**Q.** What about the EC50 [11] of the same molecule?
**A.** The EC50 was 3 µg/mL (≈ 10.6 µM).

**Q.** And the EC50 [12]?
**A.** Its EC50 is 3 µg/mL (≈ 10.6 µM).

**Q.** And the EC50 [13]?
**A.** The EC50 was 3 µg/mL (≈ 10.6 µM).

**Q.** What about the EC50 [14] of the same molecule?
**A.** The EC50 was 3 µg/mL (≈ 10.6 µM).

**Q.** What about the EC50 [15] of the same molecule?
**A.** Its EC50 is 3 µg/mL (≈ 10.6 µM).

**Q.** Which inhibition at 3.16 µg/mL [1] does the source give for `CN(C)CCCn1ccc2c1C(=O)c1ncccc1C2=O` here?
**A.** Its inhibition at 3.16 µg/mL is under 50%.

**Q.** What about the inhibition at 3.16 µg/mL [2] of the same molecule?
**A.** The inhibition at 3.16 µg/mL was under 50%.

**Q.** What about the inhibition at 3.16 µg/mL [3] of the same molecule?
**A.** Its inhibition at 3.16 µg/mL is under 50%.

**Q.** And the inhibition at 3.16 µg/mL [4]?
**A.** Its inhibition at 3.16 µg/mL is under 50%.

**Q.** What about the inhibition at 3.16 µg/mL [5] of the same molecule?
**A.** The inhibition at 3.16 µg/mL was under 50%.

**Q.** What about the inhibition at 3.16 µg/mL [6] of the same molecule?
**A.** The inhibition at 3.16 µg/mL was under 50%.

**Q.** For `CN(C)CCn1ccc2c1C(=O)c1nccnc1C2=O`, which EC50 [7] is on record?
**A.** Its EC50 is 1.37 µg/mL (≈ 5.06 µM).

**Q.** And the EC50 [11]?
**A.** The EC50 was 1.19 µg/mL (≈ 4.42 µM).

**Q.** And the EC50 [12]?
**A.** Its EC50 is 2.7 µg/mL (≈ 9.99 µM).

**Q.** What about the EC50 [13] of the same molecule?
**A.** Its EC50 is 3 µg/mL (≈ 11.1 µM).

**Q.** What about the EC50 [14] of the same molecule?
**A.** The EC50 was 2.97 µg/mL (≈ 11 µM).

**Q.** What about the EC50 [15] of the same molecule?
**A.** Its EC50 is 1.12 µg/mL (≈ 4.15 µM).

**Q.** What does the source list for `CN(C)CCCn1ccc2c1C(=O)c1cccnc1C2=O`?
**A.** inhibition at 3.16 µg/mL [1]: < 50%; inhibition at 3.16 µg/mL [2]: < 50%; inhibition at 3.16 µg/mL [3]: < 50%; inhibition at 3.16 µg/mL [4]: < 50%; inhibition at 3.16 µg/mL [5]: < 50%; inhibition at 3.16 µg/mL [6]: < 50%
